What is called EC50 is the concentration needed to bring the measured effect to its halfway point. As a reminder, the EC25 is the concentration needed for an effect of 25%. A higher EC25 goes with a need for much substance.

Test [1] concerns PC-12. The experiment in a line: Effective concentration to induce 50 % protection of rat PC12 cells from camptothecin-induced cell death. Format: functional, cell-based. Put shortly: (§1)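 PC12 cells grown in RPMI1640 with 10% horse serum and 5% fetal calf serum to 70–80% confluence, seeded at 2.2×10^4 cells/mL, grown 12 h. Pretreated 6 h with compound (100–400 nM, 0.4% DMSO final), then camptothecin 40 μM for 24 h. Live cells read by BCECF AM (5 μM, 45 min) fluorescence, ex 490/em 535 nm. EC25/EC50 from logit plot versus log concentration, n = 3.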

Test [2] deals with PC-12. The experiment in a line: Effective concentration to induce 25 % protection of rat PC12 cells from camptothecin-induced cell death. Format: functional. Put shortly: as §1
The nature of test [3]: Neuronal survival of cells in response to compound (100 nM) addition to etoposide (2.5 uM) to hippocampal neurons. Format: functional, Rattus norvegicus, Hippocampus. The gist of the method: (§2)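 Primary hippocampal cultures from embryonic day 18 Sprague–Dawley rats, used at 9–10 days in Neurobasal/B-27 medium. Compound added 1 h before the DNA-damaging agent (camptothecin or etoposide); the agents were made as 500× DMSO stocks. Viable neurons (intact neurites, smooth round soma) were counted in premarked fields before treatment and 24 h after. Results are given as percent survival, mean ± SD.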

Test [4] in a line: Neuronal survival of cells in response to compound (100 nM) addition to camptothecin (5 uM) to hippocampal neurons. Type of test: functional, Rattus norvegicus, Hippocampus. Put shortly: as §2
Test [5] can be described thus: Neuroprotective action against glutamate (20 uM) induced cell death in hippocampal neurons. Type of test: functional, Rattus norvegicus, Hippocampus. Put shortly:
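E18 Sprague–Dawley rat hippocampal cultures (9–10 days old) were pretreated with compound (0.04 μM) 1 h before glutamate in Locke's medium; glutamate came from a fresh 200× saline stock. Viable neurons in premarked fields were counted before treatment and 24 h after insult onset, judged by neurite and soma morphology. Results are given as percent survival, mean ± SD.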

The nature of test [6]: Neuronal survival of cells in response to compound (100 nM) addition to etoposide (2.5 uM) to rat hippocampal neurons. Type of test: functional, Hippocampus. Put shortly: as §2
Test [7] in a line: Neuronal survival of cells in response to compound (100 nM) addition to camptothecin (5 uM) to rat hippocampal neurons. Format: functional, Hippocampus. The gist of the method:
as §2

In turn, `Nc1nc2c(s1)CCCC2` came in with an EC50 with PC-12 [1] of 8750 nM. Moreover, it took 855 nM to reach the 25% level in the test on PC-12 [2] (EC25).

As for `CCOC(=O)Cn1c2c(sc1=N)CCCC2`, the EC50 with PC-12 [1] turned out to be 595 nM. Besides, the EC25 in the test on PC-12 [2] is 230 nM.

Regarding `N=c1sc2c(n1CC(=O)c1ccc(Cl)cc1)CCCC2`, the midpoint of the response in the test on PC-12 [1], the EC50, lay at 190 nM. It took 120 nM to reach the 25% level with PC-12 [2] (EC25).

`COc1ccc(C(=O)Cn2c3c(sc2=N)CCCC3)cc1`: in the test on PC-12 [1], the EC50 was 180 nM. The molecule also showed an EC25 with PC-12 [2] of 150 nM.

Molecule `COc1cccc(C(=O)Cn2c3c(sc2=N)CCCC3)c1` showed an EC50 with PC-12 [1] of 420 nM. For the same molecule, the EC25 in the test with PC-12 [2] was 340 nM.

`CCC(=O)Cn1c2c(oc1=N)CCCC2` came in with an EC50 in the test on PC-12 [1] of 145 nM.

`COc1ccccc1C(=O)Cn1c2c(sc1=N)CCCC2` yielded an EC50 with PC-12 [1] of 350 nM. Besides, in the test on PC-12 [2], the EC25 came out at 250 nM.

As for `Br.CCC(=O)Cn1c2c(sc1=N)CCCC2`, the midpoint of the response with PC-12 [1], the EC50, lay at 570 nM. Also, the Survival in test [3] came out at 71%; in test [4], 65%; in test [5], 43%. The 25% effect level in the test with PC-12 [2] (EC25) was put at 410 nM.

In the case of `Cc1ccc(C(=O)Cn2c3c(oc2=N)CCCC3)cc1`, in the test with PC-12 [1], it took 70 nM to reach a half-maximal effect (EC50). This molecule also yielded an EC25 in the test on PC-12 [2] of 35 nM.

Take `N=c1sc2c(n1CC(=O)c1ccc(-c3ccccc3)cc1)CCCC2`: in the test with PC-12 [1], the midpoint of the response, the EC50, lay at 770 nM. Moreover, the EC25 with PC-12 [2] amounted to 340 nM.

In the case of `N=c1sc2c(n1CC(=O)c1ccc(F)cc1)CCCC2`, the EC50 with PC-12 [1] turned out to be 380 nM. In the test with PC-12 [2], this molecule displayed a 25% effect concentration (EC25) of 300 nM.

Take `Br.Cc1ccc(C(=O)Cn2c3c(sc2=N)CC(C)CC3)cc1` (configuration not stated): the Survival in test [6] is 60%; in test [7], 29%. The same molecule had an EC50 in the test on PC-12 [1] of 305 nM. Further, the EC25 in the test on PC-12 [2] turned out to be 100 nM.

With `N=c1sc2c(n1CC(=O)c1ccc([N+](=O)[O-])cc1)CCCC2`, the EC50 in the test with PC-12 [1] was 410 nM. This molecule displayed an EC25 with PC-12 [2] of 230 nM.

Regarding `Br.N=c1sc2c(n1Cc1ccccc1)CCCC2`, a half-maximal response with PC-12 [1] (EC50) required 740 nM. For the same molecule, the Survival in test [3] amounted to 78%; in test [4], 61%; in test [5], 43%. Besides, the EC25 in the test with PC-12 [2] was 415 nM.

`N=c1sc2c(n1CC(=O)c1ccccc1)CCCC2` returned an EC50 in the test with PC-12 [1] of 170 nM. Further, in the test on PC-12 [2], it took 80 nM to reach the 25% level (EC25).
